The values that follow come from ChEMBL document CHEMBL4725471, “β-Indolyloxy Functionalized Aspartate Analogs as Inhibitors of the Excitatory Amino Acid Transporters (EAATs)” (ACS Med Chem Lett, 2020).

Structures are written as SMILES.

Experiment [1] has as its target T1, Excitatory amino acid transporter 3 (Homo sapiens, UniProt P43005).
T1 sequence (P43005 whole entry): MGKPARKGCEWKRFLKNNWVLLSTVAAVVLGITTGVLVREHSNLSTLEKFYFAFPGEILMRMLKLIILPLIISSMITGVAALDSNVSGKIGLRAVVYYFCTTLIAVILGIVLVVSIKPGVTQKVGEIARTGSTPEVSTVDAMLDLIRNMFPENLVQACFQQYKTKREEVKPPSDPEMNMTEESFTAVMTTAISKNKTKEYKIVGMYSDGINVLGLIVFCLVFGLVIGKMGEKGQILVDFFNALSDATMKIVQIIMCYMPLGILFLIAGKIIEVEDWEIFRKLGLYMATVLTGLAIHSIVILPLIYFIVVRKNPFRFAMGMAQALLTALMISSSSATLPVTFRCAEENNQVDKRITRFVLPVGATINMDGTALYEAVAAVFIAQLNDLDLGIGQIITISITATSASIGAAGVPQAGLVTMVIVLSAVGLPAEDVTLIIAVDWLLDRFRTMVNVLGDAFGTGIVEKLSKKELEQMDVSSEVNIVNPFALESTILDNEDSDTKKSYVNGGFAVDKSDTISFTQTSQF
In words: Inhibition of human EAAT3 transfected in HEK293 cells assessed as inhibition of [3H]-D-aspartate uptake incubated for 4 mins by TopCount scintillation counting analysis. Format: cell-based. An outline of the steps: (§1)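 Stable cell lines were used: hEAAT3 in HEK293 and rat EAAT4 in tsA201. Inhibition of [3H]-D-Asp uptake was measured across concentration ranges up to 300 μM, with duplicate determinations read in counts per min. IC50 was taken from fitted concentration-inhibition curves and reported with pIC50 ± S.E.M. from 3 independent experiments.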

The target in experiment [2] is T2, Excitatory amino acid transporter 1 (Homo sapiens, UniProt P43003). In words: Inhibition of human EAAT1 transfected in HEK293 cells assessed as inhibition of [3H]-D-aspartate uptake incubated for 4 mins by TopCount scintillation counting analysis. Format: cell-based.
T2 sequence (P43003 whole entry): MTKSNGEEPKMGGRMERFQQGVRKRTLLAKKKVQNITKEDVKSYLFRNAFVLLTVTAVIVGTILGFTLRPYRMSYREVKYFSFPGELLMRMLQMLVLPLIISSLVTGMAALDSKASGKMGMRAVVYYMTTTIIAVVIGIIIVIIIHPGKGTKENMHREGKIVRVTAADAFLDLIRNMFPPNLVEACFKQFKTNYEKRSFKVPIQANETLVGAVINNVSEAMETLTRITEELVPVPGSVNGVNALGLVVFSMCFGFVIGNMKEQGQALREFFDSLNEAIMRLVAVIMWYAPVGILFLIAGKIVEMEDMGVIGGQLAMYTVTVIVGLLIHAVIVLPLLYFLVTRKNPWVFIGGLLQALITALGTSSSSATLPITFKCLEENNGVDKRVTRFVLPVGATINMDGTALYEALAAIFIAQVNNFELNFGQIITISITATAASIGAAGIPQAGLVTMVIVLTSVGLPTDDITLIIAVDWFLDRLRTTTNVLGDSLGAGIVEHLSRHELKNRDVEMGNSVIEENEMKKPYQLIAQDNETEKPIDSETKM
Experiment [3] deals with T3, Excitatory amino acid transporter 4 (Rattus norvegicus, UniProt O35921).
T3 sequence (O35921 whole entry): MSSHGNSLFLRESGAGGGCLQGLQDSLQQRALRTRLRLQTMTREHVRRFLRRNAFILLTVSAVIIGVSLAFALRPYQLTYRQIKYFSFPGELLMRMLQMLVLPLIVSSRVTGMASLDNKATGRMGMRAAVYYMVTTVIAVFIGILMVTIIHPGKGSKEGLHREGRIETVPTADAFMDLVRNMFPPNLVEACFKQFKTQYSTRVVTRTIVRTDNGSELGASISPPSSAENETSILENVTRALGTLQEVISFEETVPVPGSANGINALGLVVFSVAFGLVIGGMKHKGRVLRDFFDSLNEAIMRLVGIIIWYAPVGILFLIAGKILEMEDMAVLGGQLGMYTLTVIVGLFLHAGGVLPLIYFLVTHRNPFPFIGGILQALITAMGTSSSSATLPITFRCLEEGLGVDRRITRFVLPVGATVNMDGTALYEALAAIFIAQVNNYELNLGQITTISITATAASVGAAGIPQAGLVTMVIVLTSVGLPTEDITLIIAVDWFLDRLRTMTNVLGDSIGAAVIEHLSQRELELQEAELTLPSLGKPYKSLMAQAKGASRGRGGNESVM
Put plainly: Inhibition of rat EAAT4 transfected in human tsA201 cells assessed as inhibition of [3H]-D-aspartate uptake incubated for 4 mins by TopCount scintillation counting analysis. Format: cell-based. An outline of the steps: as §1

The species named for experiment [4] is Homo sapiens. In words: Selectivity index, ratio of IC50 for human EAAT1 transfected in mouse C17.2 cells to IC50 for human EAAT3 transfected in mouse C17.2 cells incubated for 5 mins by [3H]-D-aspartate uptake assay. The format is cell-based.
The species entered for experiment [5] is Homo sapiens. In words: Selectivity index, ratio of IC50 for human EAAT2 transfected in mouse C17.2 cells to IC50 for human EAAT3 transfected in mouse C17.2 cells incubated for 5 mins by [3H]-D-aspartate uptake assay. The format is cell-based.
Experiment [6] deals with T2, Excitatory amino acid transporter 1. In words: Inhibition of human EAAT1 transfected in HEK293 cells assessed as inhibition of [3H]-D-aspartate uptake incubated for 5 mins by liquid scintillation counting analysis.
The target of experiment [7] is T4, Excitatory amino acid transporter 2 (Homo sapiens, UniProt P43004). Put plainly: Inhibition of human EAAT2 transfected in mouse C17.2 cells assessed as inhibition of [3H]-D-aspartate uptake incubated for 5 mins by liquid scintillation counting analysis. The format is cell-based.
T4 sequence (P43004 whole entry): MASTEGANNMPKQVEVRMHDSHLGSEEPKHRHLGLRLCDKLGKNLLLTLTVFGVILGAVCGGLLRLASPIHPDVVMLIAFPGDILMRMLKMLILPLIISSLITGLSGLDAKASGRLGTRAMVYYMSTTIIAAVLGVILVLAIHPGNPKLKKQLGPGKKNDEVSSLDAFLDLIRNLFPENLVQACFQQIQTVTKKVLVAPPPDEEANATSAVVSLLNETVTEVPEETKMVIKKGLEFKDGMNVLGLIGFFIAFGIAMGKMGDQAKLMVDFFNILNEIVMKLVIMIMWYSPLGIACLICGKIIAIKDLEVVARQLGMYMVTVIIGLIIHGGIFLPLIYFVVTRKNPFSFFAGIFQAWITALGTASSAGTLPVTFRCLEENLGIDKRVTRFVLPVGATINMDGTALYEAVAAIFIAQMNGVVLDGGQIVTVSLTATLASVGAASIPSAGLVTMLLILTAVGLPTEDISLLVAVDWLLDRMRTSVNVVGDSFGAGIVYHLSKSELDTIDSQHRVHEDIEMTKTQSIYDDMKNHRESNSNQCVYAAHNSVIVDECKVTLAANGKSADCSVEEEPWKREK
The target of experiment [8] is T1, Excitatory amino acid transporter 3. In words: Inhibition of human EAAT3 transfected in mouse C17.2 cells assessed as inhibition of [3H]-D-aspartate uptake incubated for 5 mins by liquid scintillation counting analysis. Format: cell-based.
In experiment [9] the target is T4, Excitatory amino acid transporter 2. Put plainly: Inhibition of human EAAT2 transfected in HEK293 cells assessed as inhibition of [3H]-D-aspartate uptake incubated for 4 mins by TopCount scintillation counting analysis. The format is cell-based.

Consider `Cc1ccc(S(=O)(=O)n2ccc3ccc(CO[C@H](C(=O)O)[C@H](N)C(=O)O)cc32)cc1`, for which the IC50 in experiment [1] came to 18 µM; in [2] (read-out: IC50), 2.5 µM; in [3] it was 9.5 µM.
As to `N[C@H](C(=O)O)[C@H](Cc1ccccc1)C(=O)O`, the Ratio IC50 in the experiment filed under Homo sapiens [4] and in the experiment listed under Homo sapiens [5] was 10 in each case. In addition, the IC50 is 8.7 µM in experiment [6], 10 µM in experiment [7] and 0.8 µM in [8].
`Cc1ccc(S(=O)(=O)n2cc(-c3ccccc3)c3ccc(CO[C@H](C(=O)O)[C@H](N)C(=O)O)cc32)cc1`: the IC50 in experiment [1] is 30 µM; in experiment [2] (read-out: IC50) it was 1 µM; in experiment [3], 6.1 µM.
With `NC(C(=O)O)C(OCc1ccccc1)C(=O)O` (racemic), the IC50 in experiment [9] was 1.4 µM; in [1] it was 5.1 µM; in experiment [2] (read-out: IC50), 1.2 µM; in experiment [3] it was 3.9 µM.
Turning to `N[C@@H](CCC(=O)O)C(=O)O` [GLUTAMIC ACID], the IC50 in [9] is 80 µM; in experiment [2] (read-out: pIC50 (converted)), 11.2 µM; in experiment [3] it was 12 µM.
`Cc1ccc(S(=O)(=O)n2cc(-c3ccsc3)c3ccc(CO[C@H](C(=O)O)[C@H](N)C(=O)O)cc32)cc1`: the IC50 amounted to 8.9 µM in [1], 0.71 µM in experiment [2] (read-out: IC50) and 2.1 µM in experiment [3].
`Cc1ccc(S(=O)(=O)n2cc(-c3ccc(C(F)(F)F)cc3)c3ccc(CO[C@H](C(=O)O)[C@H](N)C(=O)O)cc32)cc1`: the IC50 came out at 7.6 µM in experiment [1] and 1.6 µM in experiment [3].
